Measurements of several laboratories.
Protocols differ between the studies behind these lines.
Target: Ephrin type-A receptor 1 (EPHA1, Homo sapiens, UniProt P21709)
Residues used in one study (P21709 26-976): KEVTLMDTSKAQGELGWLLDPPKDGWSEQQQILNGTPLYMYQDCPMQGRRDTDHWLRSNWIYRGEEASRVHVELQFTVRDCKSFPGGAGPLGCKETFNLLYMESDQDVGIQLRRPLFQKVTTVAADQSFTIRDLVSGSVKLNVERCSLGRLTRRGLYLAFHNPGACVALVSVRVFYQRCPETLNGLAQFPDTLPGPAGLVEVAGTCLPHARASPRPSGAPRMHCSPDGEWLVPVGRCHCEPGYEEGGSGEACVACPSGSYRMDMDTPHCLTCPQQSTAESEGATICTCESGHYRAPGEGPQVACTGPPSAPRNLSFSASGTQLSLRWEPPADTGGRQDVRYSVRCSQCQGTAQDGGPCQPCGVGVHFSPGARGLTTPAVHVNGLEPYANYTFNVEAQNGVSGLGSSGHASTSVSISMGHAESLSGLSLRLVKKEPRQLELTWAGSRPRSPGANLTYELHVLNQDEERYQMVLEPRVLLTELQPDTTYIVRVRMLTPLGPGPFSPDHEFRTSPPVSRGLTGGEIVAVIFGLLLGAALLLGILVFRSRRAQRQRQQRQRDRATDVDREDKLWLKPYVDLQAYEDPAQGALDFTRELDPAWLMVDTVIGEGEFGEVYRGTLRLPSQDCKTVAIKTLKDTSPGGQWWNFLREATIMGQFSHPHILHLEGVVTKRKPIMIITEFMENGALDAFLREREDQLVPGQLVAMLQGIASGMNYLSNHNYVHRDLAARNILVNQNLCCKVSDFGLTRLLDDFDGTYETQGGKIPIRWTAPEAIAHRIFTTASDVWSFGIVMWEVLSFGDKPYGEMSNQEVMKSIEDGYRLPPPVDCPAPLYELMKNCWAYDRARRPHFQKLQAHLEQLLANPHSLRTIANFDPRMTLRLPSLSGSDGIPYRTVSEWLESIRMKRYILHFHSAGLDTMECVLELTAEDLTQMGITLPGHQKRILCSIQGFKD

CC(=O)C1=C(C)N(c2cccc(C(F)(F)F)c2)C(=O)N[C@@H]1c1ccc(C#N)nc1  remaining binding (cell-free assay; competition with immobilised ligand; 1 µM): 100%
COc1ccnn2ncc(-c3ccnc(N(C)C)n3)c12  remaining binding (binding; 1 µM): 100%
C=CC(=O)N1CCC(C(=O)NCC(=O)N2CCN(c3nc(-c4cnc(N)nc4C(F)F)nc(N4CCOCC4)n3)CC2)CC1  remaining binding (binding; competition with immobilised ligand; 1 µM): 100%
CC(C)CC(=O)N1CCc2nc(-c3ccc(Br)cc3)nc(N(C)Cc3ccccc3)c2C1  remaining binding (cell-free assay; competition with immobilised ligand; 0.1 µM): 100%
CN(C)c1nccc(-c2cnc3ncccn23)n1  remaining binding (binding; 1 µM): 93%
CNC(=O)[C@@H]1CC[C@@H](n2c(-c3ccc4cnccc4c3)nc3ccc(C(=O)NCc4cccc(C(N)=O)c4)cc32)C1  remaining binding (binding; competition with immobilised ligand; 1 µM): 100%
CCS(=O)(=O)c1cc2cc(C[C@@](O)(CC(C)(C)c3ccc(F)cc3C(N)=O)C(F)(F)F)[nH]c2cn1  remaining binding (cell-free assay; competition with immobilised ligand; 1 µM): 99%
CN(C)c1ncc(F)c(-c2cnn3ncccc23)n1  remaining binding (binding; 1 µM): 98%
O=C(c1ccc(Nc2ncc(Cl)c(-c3cc4ccccc4s3)n2)cc1)N1CCC(N2CCCC2)CC1  remaining binding (binding; competition with immobilised ligand; 1 µM): 16%
CNC(=O)Nc1ccc2c(c1)CC[C@@]21OC(=O)N(CC(=O)N(Cc2ccc(F)cc2)[C@@H](C)C(F)(F)F)C1=O  remaining binding (cell-free assay; competition with immobilised ligand; 1 µM): 88%
c1cncc(-c2cccc(Nc3nccc(NC4CCCCC4)n3)c2)c1  remaining binding (binding; competition with immobilised ligand; 10 µM): 51%
C[C@H]1CCN(c2nccc(-c3cnn4ncccc34)n2)C1  remaining binding (binding; 1 µM): 84%
O=C(Nc1c[nH]nc1C(=O)NC1CCNCC1)c1cc(F)cc(F)c1  remaining binding (binding; competition with immobilised ligand; 1 µM): 100%
c1cnn2ncc(-c3ccnc(N4CCC45COC5)n3)c2c1  remaining binding (binding; 1 µM): 89%
CCC(=O)N[C@H]1CC[C@@H](C(=O)N(C)c2ccc(-c3nc4ccccc4o3)cc2)C1  remaining binding (cell-free assay; competition with immobilised ligand; 1 µM): 100%
O=C(NCCCN1CCOCC1)c1ccc(Nc2nccc(-c3cc4ccccc4s3)n2)cc1  remaining binding (binding; competition with immobilised ligand; 1 µM): 44%
COc1ncc2cc3ccccc3nc2c1C#N  remaining binding (cell-free assay; competition with immobilised ligand; 5 µM): 95%
COc1cnc(Nc2cccc(S(N)(=O)=O)c2)nc1N1CCN(c2ccccc2)CC1  remaining binding (binding; competition with immobilised ligand; 1 µM): 100%
N[C@H]1CCN(c2nccc(-c3cnn4ncccc34)n2)C1  remaining binding (binding; 1 µM): 100%
CC(=O)N1CCC(c2ccc(C(=O)NC(=N)N)cc2C(F)(F)F)CC1  remaining binding (cell-free assay; competition with immobilised ligand; 1 µM): 100%
O=C(c1ccc(Nc2ncc(Cl)c(-c3ccc(Cl)s3)n2)cc1)N1CCC(N2CCCC2)CC1  remaining binding (binding; competition with immobilised ligand; 1 µM): 32%
